The text below walks through data of ChEMBL document CHEMBL1949612, “Design, synthesis, and functionalization of dimeric peptides targeting chemokine receptor CXCR4” (J Med Chem, 2011).

*1 amine or outer side, *2 acyl side, *3 side chain or, on linkers, in order; H or OH if unused. Where a SMILES comes first, the peptide text is derived from it. Bridges are numbered along the chain shown (N, C = ends). Roman numbers before positions name the chains, in order. [ ]: non-standard residue; d: D form. The star is where a group is joined. C16 diacid = O=C(O)CCCCCCCCCCCCCCC(=O)*; Sebacoyl = O=C(CCCCCCCCC(=O)[*:2])[*:1]; 2Nal = N[C@@H](Cc1ccc2ccccc2c1)C(=O)O; Suberoyl = O=C(CCCCCCC(=O)[*:2])[*:1]; Adipoyl = O=C(CCCCC(=O)[*:2])[*:1]; Glutaryl = O=C(CCCC(=O)[*:2])[*:1]; dNMeOrn = CN[C@H](CCCN)C(=O)O; Suc = O=C(CCC(=O)[*:2])[*:1]

Sequence of C-X-C chemokine receptor type 4 (P61073 whole entry): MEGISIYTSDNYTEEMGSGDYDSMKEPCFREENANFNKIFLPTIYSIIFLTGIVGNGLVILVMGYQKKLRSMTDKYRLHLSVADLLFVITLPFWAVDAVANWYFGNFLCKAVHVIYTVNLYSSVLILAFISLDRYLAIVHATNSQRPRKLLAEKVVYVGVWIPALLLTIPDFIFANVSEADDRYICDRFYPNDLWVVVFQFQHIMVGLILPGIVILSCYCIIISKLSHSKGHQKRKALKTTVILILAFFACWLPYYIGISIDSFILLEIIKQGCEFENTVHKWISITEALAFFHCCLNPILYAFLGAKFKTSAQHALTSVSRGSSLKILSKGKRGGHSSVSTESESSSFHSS

The target in the experiment is C-X-C chemokine receptor type 4 (Homo sapiens, UniProt P61073). As to the kind of experiment: Displacement of [125I]-CPCR4 from CXCR4 receptor in human Jurkat cells after 2 hrs by gamma counting. It counts as cell-based. Put shortly:
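Whole Jurkat cells (400000 per tube) in PBS/0.2% BSA were incubated with ~0.1 nM (3.1 kBq) 125I-CPCR4 and test peptide at 10^-11 to 10^-5 M, shaken 2 h at RT. Nonspecific binding was taken with 1 μM unlabeled CPCR4. Cells were pelleted, washed twice with cold PBS, and bound activity was counted. Runs were done in triplicate, repeated 2–3 times. IC50 was fitted by nonlinear regression.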
For orientation: In a radioligand displacement assay an active substance lowers the binding of a labelled ligand.
Take `CN1C(=O)[C@@H](Cc2ccc(O)cc2)NC(=O)CNC(=O)[C@H](Cc2ccc3ccccc3c2)NC(=O)[C@H](CCCNC(=N)N)NC(=O)[C@H]1CCCNC(=O)CNC(=O)C[C@H](NC(=O)CCCCCNC(=O)CN1CCN(CC(=O)O)CCN(CC(=O)O)CCN(CC(=O)O)CC1)C(=O)NCC(=O)NCCC[C@@H]1C(=O)N[C@@H](CCCNC(=N)N)C(=O)N[C@@H](Cc2ccc3ccccc3c2)C(=O)NCC(=O)N[C@H](Cc2ccc(O)cc2)C(=O)N1C`: the IC50 (in general, the concentration needed to halve the response being measured) was found to be 39 nM.

In turn, `CC(=O)NCCC[C@@H]1C(=O)N[C@@H](CCCNC(N)=O)C(=O)N[C@@H](Cc2ccc3ccccc3c2)C(=O)NCC(=O)N[C@H](Cc2ccc(O)cc2)C(=O)N1C` displayed an IC50 of 1000 nM. For `CN1C(=O)[C@@H](Cc2ccc(O)cc2)NC(=O)CNC(=O)[C@H](Cc2ccc3ccccc3c2)NC(=O)[C@H](CCCN=C(N)N)NC(=O)[C@H]1CCCNC(=O)CCCCCCCCC(=O)NCCC[C@@H]1C(=O)N[C@@H](CCCN=C(N)N)C(=O)N[C@@H](Cc2ccc3ccccc3c2)C(=O)NCC(=O)N[C@H](Cc2ccc(O)cc2)C(=O)N1C` (I: cyclo([2Nal]G[dY][dNMeOrn]R) / II: cyclo([2Nal]G[dY][dNMeOrn]R); linker I:4-II:4 via Sebacoyl) the value was 2 nM. For `CN1C(=O)[C@@H](Cc2ccc(O)cc2)NC(=O)CNC(=O)[C@H](Cc2ccc3ccccc3c2)NC(=O)[C@H](CCCNC(=N)N)NC(=O)[C@H]1CCCNC(=O)CCC(=O)NCCC[C@@H]1C(=O)N[C@@H](CCCNC(=N)N)C(=O)N[C@@H](Cc2ccc3ccccc3c2)C(=O)NCC(=O)N[C@H](Cc2ccc(O)cc2)C(=O)N1C` (I: cyclo([2Nal]G[dY][dNMeOrn]R) / II: cyclo([2Nal]G[dY][dNMeOrn]R); linker I:4-II:4 via Suc) the value was 12 nM. With `CN1C(=O)[C@@H](Cc2ccc(O)cc2)NC(=O)CNC(=O)[C@H](Cc2ccc3ccccc3c2)NC(=O)[C@H](CCCN=C(N)N)NC(=O)[C@H]1CCCNC(=O)CCCCCCCCCCCC(=O)NCCC[C@@H]1C(=O)N[C@@H](CCCNC(N)=O)C(=O)N[C@@H](Cc2ccc3ccccc3c2)C(=O)NCC(=O)N[C@H](Cc2ccc(O)cc2)C(=O)N1C`, the IC50 amounted to 4 nM.

Compound `CN1C(=O)[C@@H](Cc2ccc(O)cc2)NC(=O)CNC(=O)[C@H](Cc2ccc3ccccc3c2)NC(=O)[C@H](CCCNC(=N)N)NC(=O)[C@H]1CCCNC(=O)CCCCCCC(=O)NCCC[C@@H]1C(=O)N[C@@H](CCCNC(=N)N)C(=O)N[C@@H](Cc2ccc3ccccc3c2)C(=O)NCC(=O)N[C@H](Cc2ccc(O)cc2)C(=O)N1C` (I: cyclo([2Nal]G[dY][dNMeOrn]R) / II: cyclo([2Nal]G[dY][dNMeOrn]R); linker I:4-II:4 via Suberoyl) gave an IC50 of 3 nM.

The compound `CC(=O)NCCC[C@@H]1C(=O)N[C@@H](CCCNC(=N)N)C(=O)N[C@@H](Cc2ccc3ccccc3c2)C(=O)NCC(=O)N[C@H](Cc2ccc(O)cc2)C(=O)N1C` had an IC50 of 60 nM. For `CN1C(=O)[C@@H](Cc2ccc(O)cc2)NC(=O)CNC(=O)[C@H](Cc2ccc3ccccc3c2)NC(=O)[C@H](CCCNC(=N)N)NC(=O)[C@H]1CCCNC(=O)C[C@H](NC(=O)CCCCCNC(=O)CN1CCN(CC(=O)O)CCN(CC(=O)O)CCN(CC(=O)O)CC1)C(=O)NCCC[C@@H]1C(=O)N[C@@H](CCCNC(=N)N)C(=O)N[C@@H](Cc2ccc3ccccc3c2)C(=O)NCC(=O)N[C@H](Cc2ccc(O)cc2)C(=O)N1C` the value was 98 nM. For `CN1C(=O)[C@@H](Cc2ccc(O)cc2)NC(=O)CNC(=O)[C@H](Cc2ccc3ccccc3c2)NC(=O)[C@H](CCCNC(=N)N)NC(=O)[C@H]1CCCN` the value was 6 nM; for `CN1C(=O)[C@@H](Cc2ccc(O)cc2)NC(=O)CNC(=O)[C@H](Cc2ccc3ccccc3c2)NC(=O)[C@H](CCCNC(=N)N)NC(=O)[C@H]1CCCNC(=O)CNC(=O)CCCC(=O)NCC(=O)NCCC[C@@H]1C(=O)N[C@@H](CCCNC(=N)N)C(=O)N[C@@H](Cc2ccc3ccccc3c2)C(=O)NCC(=O)N[C@H](Cc2ccc(O)cc2)C(=O)N1C`, 14 nM; for `CN1C(=O)[C@@H](Cc2ccc(O)cc2)NC(=O)CNC(=O)[C@H](Cc2ccc3ccccc3c2)NC(=O)[C@H](CCCNC(=N)N)NC(=O)[C@H]1CCCNC(=O)CCCCCCCCCCCCCCC(=O)NCCC[C@@H]1C(=O)N[C@@H](CCCNC(=N)N)C(=O)N[C@@H](Cc2ccc3ccccc3c2)C(=O)NCC(=O)N[C@H](Cc2ccc(O)cc2)C(=O)N1C` (I: cyclo([2Nal]G[dY][dNMeOrn]R) / II: cyclo([2Nal]G[dY][dNMeOrn]R); linker I:4-II:4 via C16 diacid), 33 nM. The result for `CN1C(=O)[C@@H](Cc2ccc(O)cc2)NC(=O)CNC(=O)[C@H](Cc2ccc3ccccc3c2)NC(=O)[C@H](CCCN=C(N)N)NC(=O)[C@H]1CCCNC(=O)CCCCC(=O)NCCC[C@@H]1C(=O)N[C@@H](CCCN=C(N)N)C(=O)N[C@@H](Cc2ccc3ccccc3c2)C(=O)NCC(=O)N[C@H](Cc2ccc(O)cc2)C(=O)N1C` (I: cyclo([2Nal]G[dY][dNMeOrn]R) / II: cyclo([2Nal]G[dY][dNMeOrn]R); linker I:4-II:4 via Adipoyl) reads 4 nM. On to `CN1C(=O)[C@@H](Cc2ccc(O)cc2)NC(=O)CNC(=O)[C@H](Cc2ccc3ccccc3c2)NC(=O)[C@H](CCCNC(=N)N)NC(=O)[C@H]1CCCNC(=O)CC(CC(=O)NCCC[C@@H]1C(=O)N[C@@H](CCCNC(=N)N)C(=O)N[C@@H](Cc2ccc3ccccc3c2)C(=O)NCC(=O)N[C@H](Cc2ccc(O)cc2)C(=O)N1C)NC(=O)CCCCCNC(=O)CN1CCN(CC(=O)O)CCN(CC(=O)O)CCN(CC(=O)O)CC1` (stereo partly drawn), for which the IC50 turned out to be 31 nM.

Turning to `CN1C(=O)[C@@H](Cc2ccc(O)cc2)NC(=O)CNC(=O)[C@H](Cc2ccc3ccccc3c2)NC(=O)[C@H](CCCN=C(N)N)NC(=O)[C@H]1CCCNC(=O)CNC(=O)CC(=O)NCC(=O)NCCC[C@@H]1C(=O)N[C@@H](CCCN=C(N)N)C(=O)N[C@@H](Cc2ccc3ccccc3c2)C(=O)NCC(=O)N[C@H](Cc2ccc(O)cc2)C(=O)N1C`, the IC50 was determined as 8 nM.

For the compound `CN1C(=O)[C@@H](Cc2ccc(O)cc2)NC(=O)CNC(=O)[C@H](Cc2ccc3ccccc3c2)NC(=O)[C@H](CCCN=C(N)N)NC(=O)[C@H]1CCCNC(=O)CNC(=O)CC(CC(=O)NCC(=O)NCCC[C@@H]1C(=O)N[C@@H](CCCN=C(N)N)C(=O)N[C@@H](Cc2ccc3ccccc3c2)C(=O)NCC(=O)N[C@H](Cc2ccc(O)cc2)C(=O)N1C)NC(=O)CCCCCNC(=O)CN1CCN(CC(=O)O)CCN(CC(=O)O)CCN(CC(=O)O)CC1`, the IC50 is 17 nM. For `CN1C(=O)[C@@H](Cc2ccc(O)cc2)NC(=O)CNC(=O)[C@H](Cc2ccc3ccccc3c2)NC(=O)[C@H](CCCN=C(N)N)NC(=O)[C@H]1CCCNC(=O)CCCC(=O)NCCC[C@@H]1C(=O)N[C@@H](CCCNC(N)=O)C(=O)N[C@@H](Cc2ccc3ccccc3c2)C(=O)NCC(=O)N[C@H](Cc2ccc(O)cc2)C(=O)N1C` the value was 19 nM. For `CN1C(=O)[C@@H](Cc2ccc(O)cc2)NC(=O)CNC(=O)[C@H](Cc2ccc3ccccc3c2)NC(=O)[C@H](CCCNC(=N)N)NC(=O)[C@H]1CCCNC(=O)CCCC(=O)NCCC[C@@H]1C(=O)N[C@@H](CCCNC(=N)N)C(=O)N[C@@H](Cc2ccc3ccccc3c2)C(=O)NCC(=O)N[C@H](Cc2ccc(O)cc2)C(=O)N1C` (I: cyclo([2Nal]G[dY][dNMeOrn]R) / II: cyclo([2Nal]G[dY][dNMeOrn]R); linker I:4-II:4 via Glutaryl) the value was 4 nM; for `CN1C(=O)[C@@H](Cc2ccc(O)cc2)NC(=O)CNC(=O)[C@H](Cc2ccc3ccccc3c2)NC(=O)[C@H](CCCNC(=N)N)NC(=O)[C@H]1CCCNC(=O)CNC(=O)CCC(=O)NCC(=O)NCCC[C@@H]1C(=O)N[C@@H](CCCNC(=N)N)C(=O)N[C@@H](Cc2ccc3ccccc3c2)C(=O)NCC(=O)N[C@H](Cc2ccc(O)cc2)C(=O)N1C`, 6 nM.
